The values that follow come from ChEMBL document CHEMBL4665743, “Labdane-Type Diterpenes from the Aerial Parts of Rydingia persica: Their Absolute Configurations and Protective Effects on LPS-Induced Inflammation in Keratinocytes” (2020).

Holding throughout (format): functional
The test system of assay [1] is HaCaT. Nature of the assay: Anti-inflammatory activity in human HaCaT cells assessed as inhibition of LPS-induced nitrotyrosine production at 12.5 uM after 24 hrs by FACS analysis relative to LPS alone. An outline of the steps:
(§1)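 Cells were HaCaT seeded at 5 × 10^3 cells/well and pretreated with compound 1 h, then exposed to LPS (5 μg/mL) for 24 h. They were collected, PBS-washed, fixed 20 min and permeabilized 30 min, then stained 1 h with anti-nitrotyrosine antibody plus fluorescent secondary. Fluorescence was read by flow cytometry and expressed as % inhibition vs LPS alone. Mean ± SEM, n = 3.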
On the technique in general: A flow cytometer gives signals particle by particle.

The test system of assay [2] is HaCaT. As to the kind of experiment: Anti-inflammatory activity in human HaCaT cells assessed as inhibition of LPS-induced occluding expression at 25 uM after 24 hrs by FACS analysis (rvb = 30.17 +/- 5.98).
The subject of assay [3] is HaCaT. Nature of the assay: Anti-inflammatory activity in human HaCaT cells assessed as inhibition of LPS-induced claudin-1 expression at 50 uM after 24 hrs by FACS analysis (rvb = 31.19 +/- 0.77).
Assay [4] deals with HaCaT. Nature of the assay: Anti-inflammatory activity in human HaCaT cells assessed as inhibition of LPS-induced TNF-alpha production at 12.5 uM after 24 hrs by ELISA relative to LPS alone. An outline of the steps: (§2)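 HaCaT keratinocytes (DMEM, 4 g/L glucose, 10% FBS, 1% pen-strep) seeded 5 × 10^3 cells/well and allowed to adhere 24 h. Compounds added for 1 h alone, then with E. coli LPS (5 μg/mL) for 24 h. IL-6 or TNF-α measured in supernatants by ELISA (pg/mL) and expressed as % inhibition vs LPS alone. Indomethacin 10 μM served as reference. Mean ± SEM, n = 3.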
A general note: In an ELISA, binding on a coated surface is turned into a signal by an enzyme label.

For assay [5], the system named is HaCaT. As to the kind of experiment: Anti-inflammatory activity in human HaCaT cells assessed as inhibition of LPS-induced claudin-1 expression at 25 uM after 24 hrs by FACS analysis (rvb = 31.19 +/- 0.77).
Assay [6] deals with HaCaT. Nature of the assay: Anti-inflammatory activity in human HaCaT cells assessed as inhibition of LPS-induced nitrotyrosine production at 50 uM after 24 hrs by FACS analysis relative to LPS alone. An outline of the steps: as §1
Assay [7] has as its system HaCaT. As to the kind of experiment: Anti-inflammatory activity in human HaCaT cells assessed as inhibition of LPS-induced IL-6 production at 12.5 uM after 24 hrs by ELISA relative to LPS alone. An outline of the steps:
as §2

Assay [8] concerns HaCaT. As to the kind of experiment: Anti-inflammatory activity in human HaCaT cells assessed as inhibition of LPS-induced IL-6 production at 50 uM after 24 hrs by ELISA relative to LPS alone. The essentials:
as §2

For assay [9], the system named is HaCaT. Nature of the assay: Anti-inflammatory activity in human HaCaT cells assessed as inhibition of LPS-induced IL-6 production at 25 uM after 24 hrs by ELISA relative to LPS alone. The essentials: as §2
In assay [10] the test system is HaCaT. As to the kind of experiment: Anti-inflammatory activity in human HaCaT cells assessed as inhibition of LPS-induced TNF-alpha production at 50 uM after 24 hrs by ELISA relative to LPS alone. The essentials:
as §2

The subject of assay [11] is HaCaT. Nature of the assay: Anti-inflammatory activity in human HaCaT cells assessed as inhibition of LPS-induced TNF-alpha production at 25 uM after 24 hrs by ELISA relative to LPS alone. The essentials: as §2
Assay [12] concerns HaCaT. As to the kind of experiment: Anti-inflammatory activity in human HaCaT cells assessed as inhibition of LPS-induced occluding expression at 12.5 uM after 24 hrs by FACS analysis (rvb = 30.17 +/- 5.98).
Assay [13] deals with HaCaT. As to the kind of experiment: Anti-inflammatory activity in human HaCaT cells assessed as inhibition of LPS-induced claudin-1 expression at 12.5 uM after 24 hrs by FACS analysis (rvb = 31.19 +/- 0.77).
Assay [14] relates to HaCaT. As to the kind of experiment: Anti-inflammatory activity in human HaCaT cells assessed as inhibition of LPS-induced nitrotyrosine production at 25 uM after 24 hrs by FACS analysis relative to LPS alone. The essentials:
as §1

The subject of assay [15] is HaCaT. Nature of the assay: Anti-inflammatory activity in human HaCaT cells assessed as inhibition of LPS-induced occluding expression at 50 uM after 24 hrs by FACS analysis (rvb = 30.17 +/- 5.98).

The inhibition is the share of the control response that was lost under treatment.

Consider `CC1=C(CCC2=CC(O)OC2=O)[C@@]2(C)CC[C@@H](O)C(C)(C)[C@@H]2CC1=O` (stereo not given in full), for which the inhibition at 12.5 µM in assay [1] is 30%; in assay [4] it was 68%; in assay [7], 56%. In addition, the Flu intensity is 13.83 in assay [2]; 22.83 in [3]; 13.14 in assay [5]; 10.27 in assay [12]; 5.01 in assay [13]; 25.71 in [15]. For the same compound, the results for the inhibition at 50 µM in assay [6], in [8] and in assay [10] were 58.7%, 76% and 73.5%, respectively. For the same compound, the inhibition at 25 µM turned out to be 70.5% in assay [9], 70.5% in assay [11] and 37% in assay [14].

For the compound `CC1=C(CCc2ccoc2)[C@@]2(C)CC[C@@H](O)C(C)(C)[C@@H]2[C@H](O)C1=O`, the inhibition at 12.5 µM in assay [1] is 5%; in assay [4] it was 39.5%; in [7], 65.5%. The Flu intensity in assay [2] amounted to 21.1; in assay [3], 34.97; in assay [5], 23.72; in [12] it was 18.52; in assay [13], 12.24; in assay [15], 31.92. Moreover, the values for the inhibition at 50 µM in assay [6], in assay [8] and in assay [10] were 56%, 81% and 68%, respectively. In addition, the figures for the inhibition at 25 µM in assay [9], in assay [11] and in assay [14] were 69%, 68% and 40%, respectively.

As for `CC(=O)O[C@@H]1CC[C@@]2(C)[C@@H](C(=O)[C@H](O)[C@@H](C)[C@]2(O)CCc2ccoc2)C1(C)C`, the results for the inhibition at 12.5 µM in [1], in assay [4] and in assay [7] were 9%, 15.6% and 73.5%, respectively. The Flu intensity in assay [2] came out at 16.06; in assay [3] it was 26.08; in assay [5], 16.35; in assay [12] it was 10.89; in [13], 14.96; in assay [15] it was 22.88. The inhibition at 50 µM in [6] is 56.3%; in [8], 80.5%; in [10] it was 68%. Also, the inhibition at 25 µM came to 77% in [9], 62% in assay [11] and 42.7% in assay [14].

For `C[C@@H]1C(=O)C[C@H]2C(C)(C)[C@H](O)CC[C@]2(C)[C@@]1(O)CCc1ccoc1`, the inhibition at 12.5 µM came to 6.33% in assay [1], 37% in assay [4] and 48% in assay [7]. In addition, the Flu intensity in [2] is on record as 24.34; in assay [3], 36.5; in assay [5] it was 30.04; in assay [12], 17.8; in assay [13] it was 19.29; in assay [15], 32.27. In addition, the inhibition at 50 µM in assay [6] was found to be 46.3%; in assay [8], 69.5%; in [10] it was 65%. Also, the inhibition at 25 µM in [9] turned out to be 64.5%; in [11], 62.5%; in assay [14], 30.5%.

Consider `CO[C@@H]1C[C@@]2(CC[C@@]3(O2)[C@H](C)C(=O)C[C@H]2C(C)(C)[C@H](O)CC[C@@]23C)C(=O)O1`, for which the inhibition at 12.5 µM was found to be 14.3% in [1], 41.5% in [4] and 75% in assay [7]. Moreover, the Flu intensity in assay [2] amounted to 18.73; in [3] it was 32.36; in assay [5], 24.86; in assay [12], 9.09; in [13], 8.09; in assay [15] it was 25.11. Further, the inhibition at 50 µM in assay [6] was 57.5%; in assay [8], 76.5%; in [10], 56.5%. Besides, the inhibition at 25 µM in assay [9] was 75.5%; in [11], 50.5%; in assay [14], 40%.

In the case of `CO[C@@H]1C[C@]2(CC[C@@]3(O2)[C@H](C)C(=O)C[C@H]2C(C)(C)[C@H](O)CC[C@@]23C)CO1`, the inhibition at 12.5 µM in assay [1] was determined as 0%; in assay [4] it was 44%; in assay [7], 63%. Also, the Flu intensity in assay [2] is 18.59; in [3] it was 33.58; in [5] it was 22.52; in assay [12], 8.82; in assay [13], 13.55; in [15], 24.77. The inhibition at 50 µM in [6] is 39.3%; in assay [8], 76.5%; in [10], 68%. Besides, the results for the inhibition at 25 µM in assay [9], in [11] and in assay [14] were 71.5%, 62.5% and 21%, respectively.

As for `CC(=O)OC[C@@]1(C)[C@H](O)CC[C@]2(C)C(CCC3=CC(O)OC3=O)=C(C)C(=O)C[C@@H]12` (stereo not given in full), the inhibition at 12.5 µM in assay [1] came to 3.67%; in [4], 35%; in [7] it was 44.5%. Further, the Flu intensity in assay [2] stood at 21.77; in [3] it was 34.13; in [5], 20.73; in assay [12], 12.54; in assay [13], 14.41; in assay [15] it was 32.25. Moreover, the inhibition at 50 µM is 61.7% in assay [6], 73.5% in assay [8] and 56.5% in [10]. The inhibition at 25 µM came out at 49.5% in assay [9], 47.5% in [11] and 43% in [14].

As to `COC1C=C(CCC2=C(C)C(=O)C[C@H]3C(C)(C)[C@H](O)CC[C@]23C)C(=O)O1` (stereo not given in full), the inhibition at 12.5 µM in assay [1] turned out to be 0.5%; in [4], 52%; in [7], 65.5%. Further, the Flu intensity is 22.64 in assay [2]; 27.21 in assay [3]; 20.46 in assay [5]; 18.46 in [12]; 16.74 in [13]; 34.73 in [15]. Moreover, the inhibition at 50 µM in [6] turned out to be 59.3%; in assay [8] it was 74.5%; in assay [10], 72%. The inhibition at 25 µM was 74% in assay [9], 68% in [11] and 29.5% in assay [14].

As for `CC(=O)OC[C@@]1(C)[C@H](O)CC[C@]2(C)C(CCc3ccoc3)=C(C)C(=O)C[C@@H]12`, the values for the inhibition at 12.5 µM in assay [1], in assay [4] and in assay [7] were 0%, 0% and 66.5%, respectively. Besides, the Flu intensity in assay [2] came to 19.18; in assay [3], 17.12; in assay [5], 14.18; in assay [12] it was 13.27; in assay [13], 6.86; in assay [15] it was 31.34. The figures for the inhibition at 50 µM in [6], in assay [8] and in [10] were 58.3%, 73.5% and 44%, respectively. In addition, the inhibition at 25 µM in assay [9] worked out at 67%; in [11], 25%; in assay [14], 44%.
